Measurements from the EternaBench riboswitch data.

Test system: MS2 coat protein
Assay: apparent Kd, MS2 coat protein; higher = weaker binding; RNA-MaP array; FMN 200 µM where present
Procedure, shortened: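 Stalled E. coli RNA polymerase transcribed the designs on Illumina sequencing-chip clusters. SNAP-549-labelled MS2 coat protein was titrated from 0.7 or 1.5 nM, doubling to 3 µM, without and then with constant ligand, in 100 mM Tris-HCl pH 7.5, 80 mM KCl, 4 mM MgCl2, BSA, DTT, yeast tRNA and Tween-20. Per-cluster binding curves were fitted to green signal normalised to red-channel RNA signal and control-cluster median Fmax. The apparent Kd is the median of the filtered fits.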

[1] = designed as: ON switch for flavin mononucleotide, no ligand
[2] = ligand present: flavin mononucleotide, designed as: ON switch for flavin mononucleotide
[3] = designed as: OFF switch for flavin mononucleotide, no ligand
[4] = ligand present: flavin mononucleotide, designed as: OFF switch for flavin mononucleotide

Sequence	apparent Kd [1]	apparent Kd [2]	apparent Kd [3]	apparent Kd [4]
AGUUAAUGCACAUGAGGAUCACCCAUGUCACUUUAUAGAAGACAGGAUAUGCAUGCCAUCAAUGUGCAGAAGGGUCAUCACCGA	81 nM	195 nM	–	–
AGUUGGCGAGGAUAUACAUGAGGAUCACCCAUGUGAGAGAAAAAAGUGAGAAAGAAAAGUAGAAGGCGCUGACA	–	–	45.3 nM	217 nM
AGUUGUAAUACAGGAUAUAUAUUAUUUUUAUUUAUAGAAGGGUAAUCACAUGAGGAUCACCCAUGUAUAUACGAGGAAGAAGAG	291 nM	329 nM	–	–
AGUUUUGUACAUGAGGAUCACCCAUGUUAAUAUGUGGUAGUCAGAAGGCAUUGUUAGAGUUUAAAUGAGGAUAUGAAUAUUCAG	72.8 nM	33 nM	–	–
AUAAACGAUCAGGAUAUAUCAAAUCAUAGCUUGAUAGAAGGGAUCACAUGAGGAUCACCCAUGUGAUCUUCUUA	–	–	14 nM	15.8 nM
AUAAAGCGAGGAUAUACAUGAGGAUCACCCAUGUGGCAGCCAGGUAGGAGUGACGUCGGUAGAAGGCGCACCCU	–	–	31.9 nM	35.6 nM
AUAAAUAUAGCGAUAUGAUCGAGAGAUCAUGUCGCUAAUAUUAGAAGGACAUGAGGAUCACCCAUGUAGGAUAUGGGAGUAUAA	107 nM	55.1 nM	–	–
AUAAGCUCGUCAGGAUAUACGUCACUGCGUCAGCAGUGUGGUAAGAUCACAUGAGGAUCACCCAUGUAGAAGGGACGAGCUGAU	–	–	14.7 nM	266 nM
AUAAGUCGAGGAUAUACGGGAUGCUAGCGAAAGCUAGCAUAACAUGAGGAUCACCCAUGUAGAAGGCGACAAUA	–	–	56.2 nM	104 nM
AUAAUUUUAUAUAUCAUUUUAAUCAGAAGGCAUAACAUGAGGAUCACCCAUGUAUAUUAUUGUUAUGAGGAUAUGAUUUGGUUA	–	–	19.1 nM	78.3 nM
AUAAUUUUAUAUAUCUUUUUAAUCAGAAGGCAUAACAUGAGGAUCACCCAUGUAUAUUAUAGUUAUGAGGAUAUGAUUUGGUUA	–	–	8.94 nM	11.3 nM
AUACAUGAGGAUCACCCAUGUUACUGGGUCUAUAUAGAACGUAGAAGGAUGUAUUUACACAUAACAUAGGAUAUACUUUAUAGU	–	–	55.2 nM	41.9 nM
AUACCACGAGGAUAUCGUCUAUAAUACAUGAGGAUCACCCAUGUUAUAUAUGUAAUGUUUCGAGAAGGCGUGUUUU	–	–	16.6 nM	12.9 nM
AUACUCAUGUAAGGAUAUGCGGCCGUUUCGGCUGCAGAAGGUACUAUAAUACAUGAGGAUCACCCAUGUCUCUCGCAUUGCGAG	556 nM	61.4 nM	–	–
AUAGAAGACUAGAAGGACCUAGUUGUAUAUUGUCGAGGUAUAUAAUUAGGUAGGAUAUGGGACAUGAGGAUCACCCAUGUCUUG	8.27 nM	7.5 nM	–	–
AUAGACAUACAGCCACAUGAGGAUCACCCAUGUACGCUGACGAGAAGGGUCAGCUAGCAGAGGUGACAGGAUAUCGGACAUGAA	149 nM	89 nM	–	–
AUAGCAUACCGAGGAUAUUCAUAUAAUAAAUAAACAUGAGGAUCACCCAUGUGGCGAAAGCCUAGGGAGAAGGCGGAAUGCUAA	218 nM	23.3 nM	–	–
AUAGCCGGGAGGUAAACUCGUGCGGCAGAAGGGUGAUACUGGACAUGAGGAUCACCCAUGUGCACACAGGAUAUGCCCGCGAGC	159 nM	33.3 nM	–	–
AUAGCGCCCGAGAAGGACGUACCACAUGUUGAUCACCGAUAUAAGGAACGUAGGAUAUUGGACAUGAGGAUCACCCAUGUGGAU	122 nM	47.1 nM	–	–
AUAGCUCCCUAGAAGGGCCAACGACAAUUGCAUCACGUAGUUGGCGUAGGUAGGAUAUGGGACAUGAGGAUCACCCAUGUGUAG	27 nM	16.1 nM	–	–
AUAGUACAUGAGGAUCACCCAUGUCAGGAUAUCGGAUGUGACAUGAAAAAAAUGUUAAUGAGAAGGGACUAUAA	–	–	43.6 nM	49 nM
AUAGUGCGCGAGAAGGACGUACCACAUGUUGAUCACCGAUAUAAGGAACGUAGGAUAUUGCACAUGAGGAUCACCCAUGUGGAU	16.6 nM	21.3 nM	–	–
AUAGUUAGUAUAGAUGAGGGCAGCAGAAGGCAAUAUGCUUGUGCCGACAUGAGGAUCACCCAUGUUGAGGAUAUGCGUCCUUCG	–	–	6 nM	16.9 nM
AUAUAAUAUCAGGAUAUGACUAGCUUCGGCUAGUCAGAAGGGAUGACAUGAGGAUCACCCAUGUGAUCAUAUAU	–	–	35.7 nM	153 nM
AUAUAGUCAGGAUAUCGAAGUGUGUGUUGGUUUGUAAUUUACGAGAAGGGACAUGAGGAUCACCCAUGUAGGAA	–	–	40.1 nM	34.9 nM
AUAUAUAACUAAGGAUAUCUGUAUUUUGUUGAAACAUGAGGAUCACCCAUGUUCAUGAAAUUAUAGGAGAAGGUAGAUAUAUAU	4.93 nM	4.54 nM	–	–
AUAUAUACAAAGUUACAUGAGGAUCACCCAUGUUUAUUGGGAAGAAGGGUAACAUUAUUAGAUGUAUAGGAUAUUUCACAAUUG	599 nM	327 nM	–	–
AUAUCAUACCAAGGAUAUUUAGGACUUGUGUAGACAUGAGGAUCACCCAUGUGGCGUUAGUCACGGGAGAAGGUGGUAUGAUAU	83 nM	18.5 nM	–	–

Sequence	apparent Kd [1]	apparent Kd [2]	apparent Kd [3]	apparent Kd [4]
AUAUCCAAUCAAGGAUAUGUAUUAAAGAUUUGAAAACAUGAGGAUCACCCAUGUAUAUGGUGGGAACAGAAGGUGAAUAAGUAA	–	–	140 nM	164 nM
AUAUCCUAGAUAGGAUAUACUGAGGUUGAAUGGGUAGAAGGAUCGUUAGGGAAGACUACAUGAGGAUCACCCAUGUUGUUUAUU	116 nM	92.9 nM	–	–
AUAUCCUUUUUAUACAUGAGGAUCACCCAUGUUUUUCUUACGUAGGAUAUCGUUGUUUUUUUUUACGAGAAGGACGUAGAAUGU	23.6 nM	23.9 nM	–	–
AUAUCUAUAUCAGGAUAUGGACAGGCCUGUCCGUAUUGAGACAGUAACAUGAGGAUCACCCAUGUCCAGAAGGGAUCGAUAUAU	–	–	38.6 nM	41.8 nM
AUAUCUCAAUUAGAUCCAAUACGAACAUGAGGAUCACCCAUGUAGGAUAUGCUAGAAGUUGUGUUGCAGAAGGACAUAUACCUU	–	–	41.4 nM	38.6 nM
AUAUCUCUAUAAGUUCCAAUACGAACAUGAGGAUCACCCAUGUAGGAUAUGCUAGAAGUAGAGUUGCAGAAGGACAAGUACCUU	–	–	7.48 nM	6.75 nM
AUAUCUCUAUUAGUUCCAAUACGAACAUGAGGAUCACCCAUGUAGGAUAUGCUAGAAGUUGUGUUGCAGAAGGACAUGUACCUU	–	–	11.7 nM	25.8 nM
AUAUGAGCUAUGGAGGAUAUCCAUAACAAGACAUGAGGAUCACCCAUGUAAUCAAAACAAUAAUGGGAGAAGGCCAUAGCUCAAU	67.8 nM	76.5 nM	–	–
AUAUGGAAUACAGGAUAUGUAAGUUUUAAGUGUAUUGGUUAUUACUUUACAACAGAAGGGUAUUACAUGAGGAUCACCCAUGUA	13.2 nM	10.7 nM	–	–
AUAUGUGUCGAGAAGGGCUCACGUAACGGAACAGCAGGAUAUCGACAUGAGGAUCACCCAUGUCGGAACGAACGGAUCUUUACU	–	–	7.22 nM	8.53 nM
AUAUUGUGAGGAUAUGAACAUAGUAUCGAAAGAUACUAAGUUCAGAAGGCACAUGAGGAUCACCCAUGUUUCUC	–	–	70.2 nM	738 nM
AUAUUUAAUAUAGGAUAUAGGAAGAAUGAUGAACUAGAAGGAUAACAUACAUGAGGAUCACCCAUGUCCCAUGUGAUCACCCAU	–	–	321 nM	338 nM
AUAUUUGAUGAGGAUAUCGUUGUGGGUAUAUAGCGAGAAGGCAUUACAUGAGGAUCACCCAUGUAGUGUGGGUU	–	–	25.9 nM	37 nM
AUCAAGUGAGGAUAUGAUUAUACAACAAACUAACAUCUACAUCAGAAGGCACAUGAGGAUCACCCAUGUUUGUC	–	–	18.1 nM	16.6 nM
AUCAGCUCAUCAGGAUAUACAUCACUGCUUCGGCAGUGUAUUAAGAUCACAUGAGGAUCACCCAUGUAGAAGGGAUGAGCUGAU	–	–	32.7 nM	347 nM
AUCAGCUCGUCAGGAUAUACGUCACUGCGUCAGCAGUCUGGUAAGAUCACAUGAGGAUCACCCAUGUAGAAGGGACGAGCUGAU	–	–	19.1 nM	288 nM
AUCAGCUCGUCAGGAUAUACGUCACUGCGUCAGCAGUGUGGUAAGAACACAUGAGGAUCACCCAUGUAGAAGGGACGAGCUGAU	–	–	6.31 nM	7.81 nM
AUCAGCUCGUCAGGAUAUACGUCACUGCGUCAGCAGUGUGGUAAGAUCACAUGAGGAUCACCCAUGUAGAAGGGAGGAGCUGAU	–	–	15 nM	438 nM
AUCAGCUCGUCAGGAUAUACGUCACUGCUUCGGCAGUGUGGUAAGGUCACAUGAGGAUCACCCAUGUAGAAGGGACGAGCUGAU	–	–	8.32 nM	120 nM
AUCAGCUCGUCAGGAUAUCCGUCACUGCGUCAGCAGUGUGGUAAGAUCACAUGAGGAUCACCCAUGUAGAAGGGACGAGCUGAU	–	–	6.08 nM	6.5 nM
AUCAGCUUGUCAGGAUAUGCAUGUCAACGAAAGUUGACAAUCUUAAUAACAUGAGGAUCACCCAUGUAGAAGGGACGAGCUGAU	–	–	17.1 nM	19.3 nM
AUCAUCUUGUCAGGAUAUGCGUGUCGACGAAAGUAGACAAUCUUGAUAACAUGAGGAUCACCCAUGUAGAAGGGACGAGAUGAU	–	–	21.6 nM	24.5 nM
AUCAUGUGAGGAUAUAAAAUGAAUAUAAAUUAUUAUCUUGAUUAGAAGGCACAUGAGGAUCACCCAUGUCUGAA	–	–	32.5 nM	39.2 nM
AUCCAGCGAGGAUAUACAUAGUUUUUUUCGUUUUGUCUCGAACAUGAGGAUCACCCAUGUAGAAGGUGCUUCAC	–	–	72.5 nM	67.2 nM
AUCCUACAUGAGGAUCACCCAUGUAAGGAUAUGCGGCGACGAGAUUGUCUAUACGGCCGCAGAAGGUACCCGGG	–	–	16.1 nM	18.6 nM
AUCUUGUCAGGAUAUGACUACAUAAAAAAAAAAAAAUGUAGUCAGAAGGGACAUGAGGAUCACCCAUGUACUAA	–	–	34.9 nM	54.1 nM
AUGACUUAUGUAGGAUAUGCAUAGAGUUGCUAUGCAGAAGGACAUGAGGAUCACCCAUGUAUGUAUACCUUACAAAACUAGCAU	–	–	9.07 nM	54 nM
